Results on 16 compounds are retold here after ChEMBL document CHEMBL1137762, “Design, microwave-assisted synthesis and HIV-RT inhibitory activity of 2-(2,6-dihalophenyl)-3-(4,6-dimethyl-5-(un)substituted-pyrimidin-2-yl)thiazolidin-4-ones” (Bioorg Med Chem, 2009).

pIC50: −log10 of the molar value.

By pIC50 is commonly meant the negative decadic logarithm of the IC50, by convention in mol/L.

This experiment addresses Human immunodeficiency virus type 1 reverse transcriptase (Human immunodeficiency virus 1, UniProt Q72547). The experiment can be described thus: Inhibition of HIV1 reverse transcriptase after 1 hr by ELISA. An outline of the steps:
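Commercial colorimetric RT kit; template/primer complex, biotin- and DIG-labelled dNTPs and RT enzyme in lysis buffer, with or without inhibitor, incubated 1 h at 37 °C. Product captured on streptavidin-coated plate, washed, probed with anti-DIG-peroxidase, then ABTS substrate added; absorbance read at 405 nm.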
(In general: In an ELISA, binding on a coated surface is turned into a signal by an enzyme label.)
As to `CCCCc1c(C)nc(N2C(=O)CSC2c2c(F)cccc2Cl)nc1C` (stereo unspecified), the pIC50 was 4.80.
`CCCCc1c(C)nc(N2C(=O)CSC2c2c(Cl)cccc2Cl)nc1C` (stereo unspecified) had a negative logarithm of the IC50 (pIC50) of 5.37.
Take `Cc1nc(N2C(=O)CSC2c2c(F)cccc2Cl)nc(C)c1CCC#N` (stereo unspecified): the pIC50 was 5.70.
In the case of `C=CCc1c(C)nc(N2C(=O)CSC2c2c(F)cccc2Cl)nc1C` (stereo unspecified) it was 5.53; in that of `Cc1nc(N2C(=O)CSC2c2c(F)cccc2Cl)nc(C)c1Br` (stereo unspecified), 5.82; in that of `CCCc1c(C)nc(N2C(=O)CSC2c2c(Cl)cccc2Cl)nc1C` (stereo unspecified), 6.11.
As to `Cc1nc(N2C(=O)CSC2c2c(F)cccc2Cl)nc(C)c1C` (stereo unspecified), the pIC50 was 6.42.
In the case of `CCCCCc1c(C)nc(N2C(=O)CSC2c2c(F)cccc2Cl)nc1C` (stereo unspecified) it was 4.79; in that of `CCCc1c(C)nc(N2C(=O)CSC2c2c(F)cccc2Cl)nc1C` (stereo unspecified), 6.07; in that of `Cc1nc(N2C(=O)CSC2c2c(Cl)cccc2Cl)nc(C)c1Br` (stereo unspecified), 5.01.
The same measure for `CCc1c(C)nc(N2C(=O)CSC2c2c(F)cccc2Cl)nc1C` (stereo unspecified): 6.64; for `Cc1nc(N2C(=O)CSC2c2c(Cl)cccc2Cl)nc(C)c1C` (stereo unspecified): 6.08.
Take `C=CCc1c(C)nc(N2C(=O)CSC2c2c(Cl)cccc2Cl)nc1C` (stereo unspecified): the negative-log IC50 (pIC50) was 5.91.
The same measure for `CCc1c(C)nc(N2C(=O)CSC2c2c(Cl)cccc2Cl)nc1C` (stereo unspecified): 6.59; for `CCCCCc1c(C)nc(N2C(=O)CSC2c2c(Cl)cccc2Cl)nc1C` (stereo unspecified): 4.13; for `Cc1nc(N2C(=O)CSC2c2c(Cl)cccc2Cl)nc(C)c1CCC#N` (stereo unspecified): 5.99.
